Screens from PubChem.
An excerpt weighted towards active compounds, which were near 1.9% of everything screened.
ADAM17 inh: ADAM17 inhibitors, primary screen, biochemical, QFRET; recombinant ADAM17, EDANS/DABCYL FRET peptide cleavage; inhibition, % at 6.95 µM; 370,000 tested, 0.83% active; Disintegrin and metalloproteinase domain-containing protein 17 (Homo sapiens), P78536;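 active means inhibition above the mean of compounds lying between control limits plus 3 SD, set per campaign, cut at about 8.5% in these data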;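 further: 0% = DMSO-only wells as the low control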
FAS TE block: FAS thioesterase domain inhibitors, primary screen, biochemical, fluorescence intensity, uHTS; 360,000 tested, 0.67% active; Fatty acid synthase (Homo sapiens), P49327; recombinant FAS-TE, OMFH fluorogenic substrate, fluorescence endpoint; inhibition, % at 15 µM;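 active means compounds whose normalised, plate-corrected inhibition of enzyme fluorescence in the single-dose primary screen is 50% or more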;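 further: 0% = DMSO with enzyme and 100% = substrate without enzyme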
ADAM10 inh: human ADAM10 inhibitors, primary screen, biochemical, QFRET, HTS | Disintegrin and metalloproteinase domain-containing protein 10 (Homo sapiens), O14672 | recombinant ADAM10, EDANS/DABCYL FRET peptide cleavage, 3 h | inhibition, % at 7 µM | 370,000 tested, 0.62% active | AID 720582, 2013;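 active means inhibition above a per-campaign cutoff equal to the mean of compounds falling between control-based bounds plus 3 SD, cut at about 20% in these data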;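 further: 0% = DMSO wells while the 100% control is not disclosed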
SENP1 inh: human SENP1 catalytic domain inhibitors, primary screen, biochemical, FRET, uHTS. Sentrin-specific protease 1 (Homo sapiens), Q9P0U3. recombinant SENP1 catalytic domain, CyPet-SUMO1-YPet FRET cleavage. inhibition, % at 10 µM. 360,000 tested, 0.21% active. AID 624204, 2012;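 active means inhibition at least 30% at 10 µM, raw YFP signal under a set limit, fluorescence ratio 0.5 to 1.5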;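 further: 0% = enzyme with DMSO and 100% = no enzyme wells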
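system = hSENP1 catalytic domain, recombinant | reagent = SFCypet-SUMO1-SFYpet substrate at 25 nM | doses = one dose per compound, 10 µM, 0.5% DMSO | incubation = enzyme reaction for 50 min at room temperature, dark | measured by = FRET, CFP and YFP emission | controls = no-enzyme low, enzyme-DMSO high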
FAS-TE conf: FAS thioesterase domain inhibitors, confirmation, biochemical, fluorescence intensity, single concentration | shares compounds with FAS TE block | recombinant FAS-TE, OMFH fluorogenic substrate | inhibition, % at 15 µM | 2,300 tested, 45% active | AID 624325, 2012;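 active means compounds inhibiting the enzyme by at least 50% at 15 µM in any one of the replicates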;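 further: 0% = enzyme with DMSO only and 100% = wells lacking enzyme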
* marks the source's active call; other numbers are inactive results; . = no result shown.

SMILES | ADAM17 inh | FAS TE block | ADAM10 inh | SENP1 inh | FAS-TE conf
O=S(=O)(CC1NCCc2ccccc21)NCCc1ccccc1 (configuration not stated) | -6 | . | -5 | . | .
CCOC(=O)c1sc(N2C(=O)C(O)=C(C(=O)c3ccco3)C2c2ccc(C)o2)nc1C (configuration not stated) | 0 | -2 | -4 | -31 | .
NC(=S)n1[nH]c(-c2ccc([N+](=O)[O-])cc2)c(N=Nc2ccc(Cl)cc2)c1=O | . | 66* | . | 3 | 40*
COc1ccc(CNC(=O)C[C@H]2C[C@H](C(=O)N3CCCCC3)[C@@]3(CCc4ccccc4)c4[nH]c5ccc(Cl)cc5c4CCN3C2=O)cc1OC | -2 | 69* | -5 | 1 | 19
COC(=O)[C@H](C(C)C)N1Cc2nnn(CC3CCCCC3)c2-c2cc(F)ccc2S1(=O)=O | 3 | . | 8 | . | .
C[C@@]12C(=O)N(Cc3ccc(-c4ccccc4)cc3)CC(=O)N1[C@H](/C=C/c1ccccc1)[C@@H]1C(=O)N(c3ccccc3)C(=O)[C@@H]12 | -2 | 50* | -3 | 1 | 13
CC(=O)Nc1ccc(S(=O)(=O)NCC2CCN(C(=O)C(=O)c3cccs3)CC2)cc1 | -1 | . | 2 | . | .
CN1CCN(c2ccc(Cl)cc2NC(=O)c2ccc(S(=O)(=O)N(C)C)cc2)CC1 | -7 | -5 | 3 | 1 | .
COc1ccc(NS(=O)(=O)c2cc(NC(=O)COc3ccc(OC)cc3)ccc2N2CCOCC2)cc1 | 3 | 53* | 10 | 1 | 24
COC(=O)[C@@]1(Cc2ccc(OC)cc2)[C@H]2c3cc(C(=O)N4CCCC4)n(CCc4ccc(OC)c(Br)c4)c3C[C@H]2CN1C(=O)c1ccccc1 | 5 | 73* | 12 | -3 | 15
CC(C)NC(=O)c1sc(=S)n2c1[nH]c(=O)c1ccc(C(=O)NCCc3ccc(Cl)cc3)cc12 | -1 | 64* | 0 | 49* | 9
Fc1ccc(-c2nnn(Cc3ccc(F)cc3Cl)n2)cc1 | 1 | 23 | 3 | 2 | .
O=C(CSc1nc2nc(-c3cccs3)cc(C(F)(F)F)c2c(=O)[nH]1)Nc1c(F)c(F)c(F)c(F)c1F | -11 | 50* | -12 | -39 | 26
Nc1ccc(C(=O)OCC(=O)N2CCc3ccccc3C2)cc1[N+](=O)[O-] | -1 | 23 | 2 | 2 | .
O=C(CC1C[C@H](C(=O)N2CCOCC2)[C@@]2(CCC3CCCC3)c3[nH]c4ccccc4c3CCN2C1=O)NCCC1=CCCCC1 (some centres not stated) | 0 | 73* | -9 | 0 | 39*
CCOC(=O)c1cc2c(=Cc3ccc(N(C)C)cc3)c3ccccc3n2[n+]1C | -4 | 62* | -16 | 44 | 61*
O=C(Nc1nc(-c2ccccc2)c(C(=O)c2ccccc2)s1)c1ccc(S(=O)(=O)N2CCCCC2)cc1 | 3 | 86* | -3 | -55 | 9
COc1ccccc1C(CC(=O)Nc1ccc(Cl)cc1)c1ccc(OC(C)C)cc1 (configuration not stated) | -2 | 30 | -3 | 3 | .
CC1(C)CC(=O)N(CC(=O)N2CCN(Cc3ccc4c(c3)OCO4)CC2)c2ccccc2S1(=O)=O | -3 | . | -1 | . | .
COCCCN1C(=O)[C@H](CC(=O)N2CCCCC2)[C@]2(C(=O)OC)CCCCC=C12 | 2 | . | 9 | . | .
Cc1ccc(S(=O)(=O)N2[C@@H](c3ccc(C(C)(C)C)cc3)C(C(=O)O)=CC[C@H]2c2ccc(Cl)c(Cl)c2)cc1 | -5 | 55* | -4 | -1 | 33
CCOc1ccc(S(=O)(=O)Nc2cc(NS(=O)(=O)c3ccc(OCC)cc3)cc(C(=O)O)c2)cc1 | -4 | 1 | 3 | -32 | .
O=C(c1cccc(F)c1)N1CCCC(c2nc(-c3cccs3)no2)C1 (configuration not stated) | 3 | . | -11 | . | .
Cc1ccc(/C=N/NC(=O)CSc2nc3ccccc3c(=O)n2-c2ccccc2C)s1 | 1 | 51* | 3 | 1 | 21
CCC[C@H]1[C@@H](OC(=O)NCc2ccco2)CC[C@@]23CCCN2C(=O)CCC[C@@H]13 | -7 | . | -2 | . | .
Cc1nc2ccc(S(=O)(=O)NCC(=O)NCc3ccccc3Cl)cc2s1 | 2 | . | 1 | . | .
COc1ccc(/C=N/Nc2nc(Nc3ccccc3)nc(N3CCCCC3)n2)cc1OC | 5 | 23 | 7 | 3 | .
Cc1ccc(NC(=O)C2=C(c3ccccc3)S(=O)(=O)CCS2(=O)=O)cc1 | -1 | 75* | 7 | -1 | 83*
